Results on six molecules are retold here after ChEMBL document CHEMBL1124457, “In vitro antiproliferative activity of 4-substituted 2-(2-hydroxyphenyl)thiazolines on murine leukemia cells” (J Med Chem, 1989).

Data set [1] is described as follows: Solubility in phosphate-buffered saline (PBS) at pH 7.1. It counts as physicochemical.
The test system of data set [2] is L1210. Briefly: Percent viability against L1210 leukemic cells at 0 uM. The data set is classed as functional, Mus musculus.
The next data set deals with V79 (Cricetulus griseus). Nature of the data set: Tritiated thymidine uptake is estimated after incubation of 120 min with compound(50 uM) and the radiolabel.
The subject of data set [3] is L1210. Nature of the data set: Percent of control growth in L1210 cells by addition of 5 uM of iron-free compound. The data set is classed as functional, Mus musculus. Put shortly: (§1)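 In L1210 iron-reversal runs, FeCl3 aqueous stock was premixed 1:1 molar with chelator stock until an intense purple colour developed, then added to the cells. Growth was compared with chelator alone, FeCl3 alone and DMSO alone. Cells were counted electronically and growth read 48 h after ligand addition as % of control ± SE.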

Data set [4] relates to L1210. Nature of the data set: Percent of control growth in L1210 cells by addition of 5 uM compound as iron(II) chelate (FeCl3). It counts as functional, Mus musculus. Particulars: in the assay text read “iron(III) chelate” for “iron(II) chelate”. Put shortly: as §1
The subject of data set [5] is L1210. Nature of the data set: Percent viability against L1210 leukemic cells at 50 uM. It counts as functional, Mus musculus.
Data set [6] deals with L1210. Nature of the data set: Antiproliferative activity of compound expressed as concentration that inhibits 50% of growth of L1210 leukemic cell suspension from 24 to 48 hr after compound addition. The data set is classed as functional, cell-based. Conditions: Mus musculus. Put shortly:
(§2)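 Cells grown in RPMI 1640 with L-glutamine, 10% defined equine serum, 2% Mopes-Hepes buffer (pH 7.40), penicillin and streptomycin. Tested in log phase (0.5 × 10^5–2 × 10^6 cells/mL), in duplicate. Compound given as 10-µL DMSO stock (one ester in ethanol), with solvent-spiked controls.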

Data set [7] can be described thus: Partition ratio in 1-octanol / phosphate-buffered saline system. The data set is classed as physicochemical. Particulars: buffer. Put shortly: (§3)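 Compound film was left by evaporating an alcohol solution under nitrogen. 5 mL each of 1-octanol and PBS (pH 7.1) were added, sealed under nitrogen and agitated 3 h at 27 °C. Each layer was measured by absorbance at 247 nm against Beer's plots (1.25–10 or 3.25–50 μM).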

In data set [8] the test system is L1210. Nature of the data set: Percent viability against L1210 leukemic cells 48 hr after compound addition at 35 uM concentration. It counts as functional, Mus musculus. Put shortly:
(§4)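 Leukemia cells in RPMI 1640 with 10% defined equine serum and Mopes-Hepes buffer (pH 7.40). Compound added from DMSO stock. Viable cells scored by trypan blue exclusion 48 h after compound addition.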

The test system of data set [9] is P388. Nature of the data set: Antiproliferative activity of compound expressed as concentration that inhibits 50% of growth of P388 leukemic cell suspension from 24 to 48 hr after compound addition. The data set is classed as functional, cell-based. Particulars: Mus musculus. An outline of the steps:
as §2

Data set [10] has as its system P388. Briefly: Percent viability against P388 leukemic cells 48 hr after compound addition at 25 uM concentration. The data set is classed as functional, Mus musculus. Put shortly: as §4
Data set [11] has as its system L1210. Nature of the data set: Percent viability against L1210 leukemic cells at 100 uM. The data set is classed as functional, Mus musculus.
Data set [12] deals with L1210. Briefly: Percent viability against L1210 leukemic cells 48 hr after compound addition at 100 uM. It counts as functional, Mus musculus. Put shortly:
as §4

Data set [13] deals with L1210. Briefly: Percent of control growth in L1210 cells by addition of 100 uM compound as […] chelate (FeCl3). It counts as functional, Mus musculus. Put shortly: as §1
The test system of data set [14] is L1210. Nature of the data set: Percent of control growth in L1210 cells by addition of 100 uM of iron-free compound. It counts as functional, Mus musculus. An outline of the steps:
as §1

For data set [15], the system named is P388. Nature of the data set: Percent viability against P388 leukemic cells 48 hr after compound addition at 100 uM. It counts as functional, Mus musculus. An outline of the steps:
as §4

Data set [16] concerns L1210. Briefly: Percent viability against L1210 leukemic cells at 200 uM. It counts as functional, Mus musculus.
Data set [17] deals with P388. Briefly: Percent viability against P388 leukemic cells 48 hr after compound addition at 100 uM concentration. It counts as functional, Mus musculus. Put shortly: as §4
Data set [18] has as its system L1210. Briefly: Percent of control growth in L1210 cells by addition of 25 uM of iron-free compound. It counts as functional, Mus musculus. Put shortly:
as §1

Data set [19] concerns L1210. Nature of the data set: Percent viability against L1210 leukemic cells at 25 uM. The data set is classed as functional, Mus musculus.
Data set [20] in a line: Partition ratio in 1-octanol / phosphate-buffered saline system. It counts as physicochemical. Particulars: buffer. An outline of the steps: as §3
In data set [21] the test system is L1210. Briefly: Percent of control growth in L1210 cells by addition of 25 uM compound as […] chelate (FeCl3). The data set is classed as functional, Mus musculus. An outline of the steps: as §1
The test system of data set [22] is L1210. Briefly: Percent viability against L1210 leukemic cells 48 hr after compound addition at 100 uM concentration. It counts as functional, Mus musculus. An outline of the steps: as §4
Data set [23] deals with L1210. Briefly: Antiproliferative activity of compound expressed as concentration that inhibits 50% of growth of L1210 leukemic cell suspension from 24 to 48 h after compound addition. It counts as functional, cell-based. Conditions: Mus musculus. Put shortly: as §2
Data set [24] has as its system P388. Briefly: Antiproliferative activity of compound expressed as concentration that inhibits 50% of growth of P388 leukemic cell suspension from 24 to 48 hr after compound addition; ND= Not defined. It counts as functional, cell-based, Mus musculus. Put shortly: as §2
For data set [25], the system named is P388. Briefly: Percent viability against P388 leukemic cells 48 hr after compound addition at 100 uM concentration; ND= Not defined. Particulars: Mus musculus. It counts as functional, cell-based. An outline of the steps: as §4
Data set [26] relates to L1210. Nature of the data set: Antiproliferative activity, concentration that inhibits 50% of growth of L1210 leukemic cell suspension from 24 to 48 hr after compound addition. It counts as functional, cell-based. Conditions: Mus musculus. An outline of the steps:
as §2

Values after ≈ are worked out from the molar mass of the structure shown. A value given as a limit tells only on which side of the number the result lay.

By solubility is commonly meant the dissolved amount per volume that the medium holds. A higher solubility goes with a readily soluble substance. A word on the IC50: it is the concentration needed to halve the response being measured. `O=C(NCCCCN(CCCCNC(=O)C1CSC(c2ccccc2O)=N1)Cc1ccccc1)C1CSC(c2ccccc2O)=N1` (centres undefined) displayed a solubility in data set [1] of 15 µM (≈ 9.9 µg/mL). In addition, the Viability was found to be 87% with L1210 [2], 0% with L1210 [5], 6% in the data set on L1210 [8] and 15% in the data set with P388 [10]. Moreover, the Control in the data set with V79 (Cricetulus griseus) is reported as 48%. For the same molecule, the Control of growth is 22% with L1210 [3] and 21% with L1210 [4]. Also, the results for the IC50 in the data set on L1210 [6] and in the data set on P388 [9] were 3 µM and 1 µM, respectively. Moreover, the Ratio in [7] is listed as 0.96.
In data set [1], `COC(=O)C1CSC(c2ccccc2O)=N1` (centres undefined) registered a solubility of 50 µM (≈ 11.9 µg/mL). Further, the Viability in the data set on L1210 [2] is 99%; in the data set on L1210 [11] it was 46%; in the data set on L1210 [5], 36%; in the data set with L1210 [12], 87%; with P388 [15] it was 85%; in the data set with L1210 [16] it was 42%. The figures for the IC50 in the data set on L1210 [6] and with P388 [9] were 14 µM and 18 µM, respectively. Also, the Ratio in [7] stood at 11.75. The Control of growth in the data set with L1210 [13] is reported as 98%; with L1210 [14], 4%.
In the case of `CC(=O)N(CCCCNC(=O)C1CSC(c2ccccc2O)=N1)CCCCNC(=O)C1CSC(c2ccccc2O)=N1` (centres undefined), the Viability was determined as 85% in the data set with P388 [17]; 99% in the data set with L1210 [2]; 40% in the data set on L1210 [11]; 100% in the data set with L1210 [5]; 92% in the data set on L1210 [19]; 95% with L1210 [22]. Further, the Viability in the data set on L1210 [16] amounted to 27%. In [1], this molecule showed a solubility of 10 µM (≈ 6.12 µg/mL). In addition, the IC50 worked out at 21 µM with L1210 [6] and 12 µM with P388 [9]. For the same molecule, the Control of growth in the data set on L1210 [18] is 29%; in the data set on L1210 [21], 68%. For the same molecule, the Ratio in data set [20] is on record as more than 7.
Take `O=C(O)C1CSC(c2ccccc2O)=N1` (centres undefined): the solubility in data set [1] was found to be 75 µM (≈ 16.7 µg/mL). Also, the Viability in the data set with L1210 [2] amounted to 94%; with L1210 [11] it was 54%; with L1210 [5], 81%; with L1210 [12], 92%; in the data set on P388 [15], 77%; in the data set on L1210 [16], 42%. Also, the IC50 in the data set on P388 [9] worked out at 17 µM; in the data set on L1210 [23], 25 µM. The Ratio in [20] is 0.03.
As for `NC(=O)NO` [HYDROXYUREA], the Viability in the data set on P388 [17] is 96%; in the data set on L1210 [22], 97%. In addition, the IC50 in the data set with L1210 [6] was 85 µM; in the data set with P388 [9], 32 µM.
As to `CCOC(=N)c1ccccc1O`, the values for the IC50 result in the data set on P388 [24] and in the data set with L1210 [26] were “Not defined” and more than 200 µM, respectively. Further, the Viability result is “Not defined” with P388 [25] and more than 99% in the data set on L1210 [22].
